Source: article PMC2077835 (Drug metabolism and disposition: the biological fate of …, 2006)
Blank lines part the entries; values can stand above or below the molecule they belong to.

Columns and labels:
[1] = biological target: T1, CYP2J2 (Homo sapiens, UniProt P51589); test: Chemical inhibition of M1 formation by recombinant CYP2J2; format: biochemical
T1 sequence (P51589 1-502): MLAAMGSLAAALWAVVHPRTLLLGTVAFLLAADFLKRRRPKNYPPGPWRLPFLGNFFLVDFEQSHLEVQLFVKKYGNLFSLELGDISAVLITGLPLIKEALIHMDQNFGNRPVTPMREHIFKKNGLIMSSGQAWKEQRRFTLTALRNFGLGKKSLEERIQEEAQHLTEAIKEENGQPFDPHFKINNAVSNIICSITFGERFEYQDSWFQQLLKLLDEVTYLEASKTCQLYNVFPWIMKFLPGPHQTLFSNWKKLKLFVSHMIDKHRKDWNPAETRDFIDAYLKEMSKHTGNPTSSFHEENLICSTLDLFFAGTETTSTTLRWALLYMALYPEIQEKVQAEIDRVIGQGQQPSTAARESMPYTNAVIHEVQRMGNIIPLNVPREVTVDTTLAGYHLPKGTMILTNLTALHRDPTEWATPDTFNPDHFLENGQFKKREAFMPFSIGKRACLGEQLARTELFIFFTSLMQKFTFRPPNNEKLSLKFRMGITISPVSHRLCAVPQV

[2] = system: M1 formation by human liver microsomes; test: Chemical inhibition of M1 formation by HLMs; format: biochemical
[3] = biological target: T2, recombinant CYP4F3B (Homo sapiens, UniProt Q08477); test: Chemical inhibition of M1 formation by recombinant CYP4F3B; format: biochemical
T2 sequence (Q08477 1-520 isoform Q08477-2): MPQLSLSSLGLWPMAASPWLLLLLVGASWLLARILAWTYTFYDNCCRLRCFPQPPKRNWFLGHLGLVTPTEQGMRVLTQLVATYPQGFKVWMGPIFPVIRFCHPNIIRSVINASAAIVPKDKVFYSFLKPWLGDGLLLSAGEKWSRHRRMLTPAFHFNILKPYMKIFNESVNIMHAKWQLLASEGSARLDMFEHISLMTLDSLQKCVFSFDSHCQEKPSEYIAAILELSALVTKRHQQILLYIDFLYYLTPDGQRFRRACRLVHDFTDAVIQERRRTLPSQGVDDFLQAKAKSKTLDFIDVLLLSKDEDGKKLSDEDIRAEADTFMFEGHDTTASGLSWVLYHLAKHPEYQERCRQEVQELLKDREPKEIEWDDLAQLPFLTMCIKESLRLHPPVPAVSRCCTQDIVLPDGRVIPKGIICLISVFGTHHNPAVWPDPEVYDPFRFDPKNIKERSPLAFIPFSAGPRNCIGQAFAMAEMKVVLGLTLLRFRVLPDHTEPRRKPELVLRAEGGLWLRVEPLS

[4] = biological target: T3, recombinant CYP4F2 (Homo sapiens, UniProt P78329); test: Chemical inhibition of M1 formation by recombinant CYP4F2; format: biochemical
T3 sequence (P78329 5-520): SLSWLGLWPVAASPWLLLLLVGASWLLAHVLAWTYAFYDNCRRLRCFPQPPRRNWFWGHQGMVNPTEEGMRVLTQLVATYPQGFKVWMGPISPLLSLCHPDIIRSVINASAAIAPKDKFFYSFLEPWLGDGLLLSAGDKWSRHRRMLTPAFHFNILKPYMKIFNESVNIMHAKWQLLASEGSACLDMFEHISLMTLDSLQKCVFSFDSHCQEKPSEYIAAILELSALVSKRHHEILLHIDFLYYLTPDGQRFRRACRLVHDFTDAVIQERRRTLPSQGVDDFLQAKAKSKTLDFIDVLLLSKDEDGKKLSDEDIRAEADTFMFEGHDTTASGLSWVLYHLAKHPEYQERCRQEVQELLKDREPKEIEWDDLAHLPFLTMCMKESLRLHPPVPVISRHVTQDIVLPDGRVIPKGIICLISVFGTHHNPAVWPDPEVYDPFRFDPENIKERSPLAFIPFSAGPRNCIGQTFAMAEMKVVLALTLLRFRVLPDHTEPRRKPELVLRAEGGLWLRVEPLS

[5] = Incubation of DB289 with pooled human liver microsomes; format: in vitro ADME; conditions: 15 μM DB289, 0.2 mg/ml HLMs, 0-120 min
In short: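 Pooled liver microsomes (50 donors, mixed gender) at 0.2 mg/ml with 15 μM substrate in a 1 ml mix, equilibrated 5 min at 37°C, then started with NADPH. Aliquots taken at 0, 5, 15, 30 and 120 min into ice-cold acetonitrile. LC/UV at 359 nm against an external 0.1–15 μM calibration; metabolites identified by retention time versus synthetic standards. Single determination; controls lacked NADPH, protein or substrate.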

[6] = HLMs, ref Zimmerlin and Patten (2000), cited from earlier work
[7] = system: CYP2J2; conditions: ref Hashizume et al. (2002); cited from earlier work
[8] = 0.2 μM and 1 μM, 10 pmol/ml P450, 3 μM DB289
[9] = read-out: inhibition of M1 formation
[10] = 100 μM inhibitor, 10 pmol/ml P450, 3 μM DB289

- activation of M1 formation at low concentrations [1, 8]: activation was not observed
- activation of M1 formation at low concentrations [3, 8]: appeared to activate
- activation of M1 formation at low concentrations [4, 8]: activation was not observed
SMILES: C#CCCCCCCCCCCCCCCCC(=O)O [17-ODYA, 17-Octadecynoic acid]
- inhibition of M1 formation ([2]; 1 μM inhibitor, 15 min preincubation, 0.2 mg/ml HLM, 3 μM DB289): 39%
- inhibition of M1 formation ([2]; 10 μM inhibitor, 15 min preincubation, 0.2 mg/ml HLM, 3 μM DB289): 84%

SMILES: Nn1nnc2ccccc21 [ABT, 1-aminobenzotriazole]
- inhibition of M1 formation relative to control ([2]; 100 μM inhibitor, 15 min preincubation, 0.2 mg/ml HLM, 3 μM DB289, 5 min): 86%

- concentration of metabolite formed from DB289 [5]: below the lower level of quantification
SMILES: N=C(N)c1ccc(-c2ccc(-c3ccc(C(=N)N)cc3)o2)cc1 [DB75, 2,5-bis(4-amidinophenyl) furan]

SMILES: CCCCCCCCc1ccc(CCC(N)(CO)CO)cc1 [FTY720, 2-amino-2-[2-(4-octylphenyl)ethyl]-1,3-propanediol]
- Vmax of ω-hydroxylation [6]: 1850 pmol/min/mg protein
- Km ([6]; read-out: apparent Km of ω-hydroxylation): 180 µM

- inhibition at 0.02 µM [3, 9]: 79%
- inhibition at 0.02 µM [4, 9]: 82%
SMILES: CCCCc1ccc(N=CNO)c(C)c1 [HET0016, N-hydroxy-N′-(4-n-butyl-2-methylphenyl)formamidine]
- inhibition of M1 formation ([2]; 0.1 μM inhibitor, 0.2 mg/ml HLM, 3 μM DB289): 78%
- inhibition of M1 formation ([2]; 0.5 μM inhibitor, 0.2 mg/ml HLM, 3 μM DB289): 95%

- inhibition of M1 formation [3, 10]: potently inhibited
- inhibition of M1 formation [4, 10]: potently inhibited
SMILES: CCCCC/C=C\C/C=C\C/C=C\C/C=C\CCCC(=O)O [arachidonic acid]
- inhibition of M1 formation ([2]; 500 μM inhibitor, 0.2 mg/ml HLM, 3 μM DB289): 60%
- inhibition of M1 formation ([2]; inhibitor up to 100 μM, 0.2 mg/ml HLM, 3 μM DB289): no effect

SMILES: CC(C)(C)c1ccc(C(=O)CCCN2CCC(OC(c3ccccc3)c3ccccc3)CC2)cc1 [ebastine]
- Km [7]: 1300 nM

- inhibition at 5 min, 3 μM ([1]; human, recombinant CYP2J2, pH 7.4, probe DB289 (3 μM), conversion to M1): 93%
- inhibition of M1 formation ([3]; 3 μM inhibitor, 10 pmol/ml P450, 3 μM DB289, 15 min): no effect
- inhibition at 3 µM [4, 9]: 87%
SMILES: CC(=O)N1CCN(c2ccc(OCC3COC(Cn4ccnc4)(c4ccc(Cl)cc4Cl)O3)cc2)CC1 (stereo not shown) [ketoconazole]
- inhibition of M1 formation ([2]; 3 μM inhibitor, 0.2 mg/ml HLM, 3 μM DB289, 5 min, Fig. 4): 61%
- inhibition of M1 formation ([2]; 3 μM inhibitor, 0.2 mg/ml pooled HLMs (different lot), 3 μM DB289, 5 min, Fig. 8): ~43%

SMILES: CO[C@H]1C[C@H](O[C@H]2[C@H](C)[C@@H](O[C@@H]3O[C@H](C)C[C@H](N(C)C)[C@H]3OC(C)=O)[C@@H](C)C[C@@]3(CO3)C(=O)[C@H](C)[C@@H](OC(C)=O)[C@@H](C)[C@@H](C)OC(=O)[C@@H]2C)O[C@@H](C)[C@@H]1OC(C)=O [troleandomycin]
- inhibition of M1 formation ([2]; 50 or 100 μM inhibitor, 0.2 mg/ml HLM, 3 μM DB289): did not inhibit

SMILES: O=c1cc(-c2ccccc2)oc2c1ccc1ccccc12 [α-naphthoflavone]
- inhibition of M1 formation ([2]; 1 μM inhibitor, 0.2 mg/ml HLM, 3 μM DB289, 5 min): negligible inhibition
